Laboratory results reported in paper PMC2857138 (The Journal of Biological Chemistry, 2010).

How the values were obtained:
Assay type in all cases: biochemical
[1] = biological target: IP3R2 (Mus musculus, UniProt Q9Z329, G1969A/G1971A/G1974A); assay: Ca2+ release from stores of permeabilized DT40-ΔATPB cells
Summary of the method: (§1)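 DT40 cells lacking all endogenous IP3R genes were stably transfected with the IP3R construct and selected with G418 (2 mg/ml). Intracellular stores were loaded with Mag-fluo-4, and cells were permeabilized with saponin (10 μg/ml) at 20 °C in cytosol-like medium (free Ca²⁺ 220 nM, pH 7.0). After MgATP (1.5 mM) loading reached steady state, IP3 was added with thapsigargin (1 μM). Release was expressed as a fraction of ionomycin (1 μM) release.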

[2] = biological target: IP3R3 (Rattus norvegicus, UniProt Q63269); assay: Ca2+ release from stores of permeabilized DT40 cells
[3] = biological target: IP3R2 (Mus musculus, UniProt Q9Z329); assay: Ca2+ release from stores of permeabilized DT40 cells
Summary of the method: as §1

Chain of IP3R2 (Mus musculus, UniProt Q9Z329) (Q9Z329 whole entry): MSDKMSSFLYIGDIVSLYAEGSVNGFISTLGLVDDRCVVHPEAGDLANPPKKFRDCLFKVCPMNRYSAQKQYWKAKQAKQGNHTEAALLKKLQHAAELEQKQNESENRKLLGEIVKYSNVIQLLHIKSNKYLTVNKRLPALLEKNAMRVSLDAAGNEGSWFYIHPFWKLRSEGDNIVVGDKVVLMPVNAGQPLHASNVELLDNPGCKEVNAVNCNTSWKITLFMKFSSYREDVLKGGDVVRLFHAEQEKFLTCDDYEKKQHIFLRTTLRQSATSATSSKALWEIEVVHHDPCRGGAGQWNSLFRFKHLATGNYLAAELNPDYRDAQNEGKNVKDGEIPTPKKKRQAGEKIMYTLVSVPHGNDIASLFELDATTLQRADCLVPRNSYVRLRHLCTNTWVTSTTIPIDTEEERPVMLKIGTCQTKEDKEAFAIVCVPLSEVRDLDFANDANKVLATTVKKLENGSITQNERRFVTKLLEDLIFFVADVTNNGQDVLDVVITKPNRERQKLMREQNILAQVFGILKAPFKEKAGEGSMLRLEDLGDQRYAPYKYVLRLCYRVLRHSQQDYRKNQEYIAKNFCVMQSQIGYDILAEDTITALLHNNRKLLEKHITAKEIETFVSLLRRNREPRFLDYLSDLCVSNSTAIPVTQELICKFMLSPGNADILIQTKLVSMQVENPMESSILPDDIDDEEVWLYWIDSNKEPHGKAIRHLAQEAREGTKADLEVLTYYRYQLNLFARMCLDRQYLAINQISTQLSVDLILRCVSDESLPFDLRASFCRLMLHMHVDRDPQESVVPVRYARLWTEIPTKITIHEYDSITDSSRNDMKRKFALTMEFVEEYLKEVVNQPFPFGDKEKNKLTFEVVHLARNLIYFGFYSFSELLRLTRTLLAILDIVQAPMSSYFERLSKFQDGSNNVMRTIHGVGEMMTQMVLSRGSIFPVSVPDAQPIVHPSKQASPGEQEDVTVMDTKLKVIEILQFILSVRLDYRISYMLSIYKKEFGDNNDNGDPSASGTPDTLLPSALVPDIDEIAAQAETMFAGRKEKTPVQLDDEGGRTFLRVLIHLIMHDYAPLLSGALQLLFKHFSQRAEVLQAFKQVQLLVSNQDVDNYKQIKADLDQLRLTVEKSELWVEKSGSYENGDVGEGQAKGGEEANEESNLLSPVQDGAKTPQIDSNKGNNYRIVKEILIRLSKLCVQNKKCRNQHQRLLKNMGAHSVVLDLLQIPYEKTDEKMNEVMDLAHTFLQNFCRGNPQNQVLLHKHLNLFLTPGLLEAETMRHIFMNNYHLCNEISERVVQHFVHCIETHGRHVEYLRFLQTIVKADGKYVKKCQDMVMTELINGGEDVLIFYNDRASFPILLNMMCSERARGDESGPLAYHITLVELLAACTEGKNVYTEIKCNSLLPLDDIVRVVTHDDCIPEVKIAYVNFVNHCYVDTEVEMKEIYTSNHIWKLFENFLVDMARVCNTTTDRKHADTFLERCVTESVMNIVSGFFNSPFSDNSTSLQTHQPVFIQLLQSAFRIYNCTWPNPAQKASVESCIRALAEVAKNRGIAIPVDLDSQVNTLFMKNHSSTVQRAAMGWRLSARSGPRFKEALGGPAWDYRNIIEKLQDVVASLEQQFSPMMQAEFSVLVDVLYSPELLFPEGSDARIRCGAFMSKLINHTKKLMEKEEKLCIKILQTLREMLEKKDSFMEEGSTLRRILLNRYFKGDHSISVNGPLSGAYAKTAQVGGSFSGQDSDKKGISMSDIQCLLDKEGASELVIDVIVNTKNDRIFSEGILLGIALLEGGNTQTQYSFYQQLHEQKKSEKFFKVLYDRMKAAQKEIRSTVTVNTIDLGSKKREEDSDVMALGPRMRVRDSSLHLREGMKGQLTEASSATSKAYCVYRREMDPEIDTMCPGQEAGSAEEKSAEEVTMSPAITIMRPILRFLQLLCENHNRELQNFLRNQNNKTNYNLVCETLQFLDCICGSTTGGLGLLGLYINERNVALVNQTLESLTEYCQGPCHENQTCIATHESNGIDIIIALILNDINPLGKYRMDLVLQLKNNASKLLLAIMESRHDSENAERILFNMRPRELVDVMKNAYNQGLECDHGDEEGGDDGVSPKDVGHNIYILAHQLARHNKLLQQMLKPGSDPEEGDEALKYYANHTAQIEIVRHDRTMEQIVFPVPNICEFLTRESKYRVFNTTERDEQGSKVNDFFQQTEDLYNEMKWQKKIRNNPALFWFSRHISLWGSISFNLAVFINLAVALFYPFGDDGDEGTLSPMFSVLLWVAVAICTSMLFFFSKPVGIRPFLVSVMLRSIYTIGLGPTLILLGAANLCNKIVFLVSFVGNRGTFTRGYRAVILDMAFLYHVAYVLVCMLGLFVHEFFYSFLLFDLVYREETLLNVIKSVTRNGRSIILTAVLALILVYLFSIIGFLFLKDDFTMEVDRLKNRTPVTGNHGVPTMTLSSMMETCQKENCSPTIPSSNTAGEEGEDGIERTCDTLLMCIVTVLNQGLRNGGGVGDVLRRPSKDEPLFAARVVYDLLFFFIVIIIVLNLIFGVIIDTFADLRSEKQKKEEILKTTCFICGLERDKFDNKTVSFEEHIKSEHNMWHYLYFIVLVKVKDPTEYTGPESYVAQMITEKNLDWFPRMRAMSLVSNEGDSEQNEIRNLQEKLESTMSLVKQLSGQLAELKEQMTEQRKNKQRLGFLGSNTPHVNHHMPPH

EC50 [1]: 246 ± 17 nM | EC50 [2]: 255 ± 9 nM | EC50 [3]: 74 ± 10 nM
SMILES: O=P(O)(O)O[C@@H]1[C@H](O)[C@H](O)[C@@H](OP(=O)(O)O)[C@H](OP(=O)(O)O)[C@H]1O [IP3]
